Results published in PMC6424611 (Journal of molecular biology, 2019).
Where no end group is shown, it is not given here. The star is where a group is joined. Biotin = O=C1N[C@H]2[C@H](CS[C@H]2CCCCC(=O)*)N1; TTDS = NCCCOCCOCCOCCCNC(=O)CCC(=O)*

What was measured:
[1] = target: T1, GRID2IP-2 PDZ (Homo sapiens, UniProt A4D2P6); test: holdup assay; format: binding; details: words; GRID2IP
In short: (§1)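 Automated holdup in triplicate measured biotinylated (N-terminal TTDS linker) RSK1 725–735 peptides, unphosphorylated or phosphorylated, against E. coli-expressed PDZome v2 domains. Soluble lysate was adjusted to ~4 μM, giving 255 domains for the unphosphorylated and 252 for the phosphorylated peptide. Binding intensity (BI) is the fraction of PDZ depleted from the fluid phase. BI 0.2 was the high-confidence threshold.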

[2] = target: T2, SNX27 PDZ (Homo sapiens, UniProt Q96L92); test: holdup assay; format: binding; details: words
[3] = target: T3, PARD3B-1 PDZ (Homo sapiens, UniProt Q8TEW8); test: holdup assay; format: binding; details: words; PARD3B
T3 sequence (Q8TEW8 201-289 limits assumed): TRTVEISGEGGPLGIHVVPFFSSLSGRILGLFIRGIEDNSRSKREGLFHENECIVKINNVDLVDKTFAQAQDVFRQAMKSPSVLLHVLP
In short: as §1

[4] = target: T4, ARHGEF12 PDZ (Homo sapiens, UniProt Q9NZN5); test: holdup assay; format: binding; details: words
T4 sequence (Q9NZN5 72-151 limits assumed): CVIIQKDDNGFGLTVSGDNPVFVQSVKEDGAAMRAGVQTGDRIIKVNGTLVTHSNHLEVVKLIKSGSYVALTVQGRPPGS
In short: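 Automated holdup against N-terminally biotinylated (TTDS linker) RSK1 725–735 peptides, unphosphorylated and phosphorylated, in triplicate. PDZome v2 clones were codon-optimized and expressed in E. coli, with soluble lysate adjusted to ~4 μM. BI is the PDZ fraction depleted from the fluid phase.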

[5] = tested on: first PDZ domain of NHERF (EBP50); test: holdup assay; format: binding, human
[6] = tested on: first PDZ domain of Scribble; test: holdup assay; format: binding, human
[7] = target: T5, SNTG2 PDZ (Homo sapiens, UniProt Q9NY99); test: surface plasmon resonance; format: binding; details: internal standard; biotinylated HPV16 E6 peptide immobilized; steady state
T5 sequence (Q9NY99 73-156 limits assumed): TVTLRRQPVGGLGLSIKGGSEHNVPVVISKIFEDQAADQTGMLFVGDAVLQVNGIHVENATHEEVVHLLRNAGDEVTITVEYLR
In short: (§2)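 Biacore SPR on a CM5 chip. Streptavidin was immobilized by EDC coupling, then biotinylated HPV16 E6 peptide was captured and extensively washed. Tandem Ni/MBP-purified MBP-PDZ domains were then injected. The E6 peptide served as an internal standard.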

[8] = target: GOPC PDZ (Homo sapiens, UniProt Q9HD26); test: surface plasmon resonance; format: binding; details: internal standard; biotinylated HPV16 E6 peptide immobilized; steady state
[9] = target: T2, SNX27 PDZ; test: surface plasmon resonance; format: binding; details: internal standard; biotinylated HPV16 E6 peptide immobilized; steady state
[10] = target: T3, PARD3B-1 PDZ; test: surface plasmon resonance; format: binding; details: internal standard; biotinylated HPV16 E6 peptide immobilized; steady state
In short: as §2

[11] = target: GORASP2 PDZ; test: surface plasmon resonance; format: binding, human; details: internal standard; biotinylated HPV16 E6 peptide immobilized; steady state
In short: as §2

[12] = target: T1, GRID2IP-2 PDZ; test: surface plasmon resonance; format: binding; details: internal standard; biotinylated HPV16 E6 peptide immobilized; steady state
In short: as §2

[13] = target: HTRA1 PDZ (Homo sapiens, UniProt Q92743); test: surface plasmon resonance; format: binding; details: internal standard; biotinylated HPV16 E6 peptide immobilized; steady state
In short: as §2

[14] = target: T6, PDZD7-3 PDZ (Homo sapiens, UniProt Q9H5P4); test: surface plasmon resonance; format: binding; details: internal standard; biotinylated HPV16 E6 peptide immobilized; steady state
T6 sequence (Q9H5P4 862-934 limits assumed): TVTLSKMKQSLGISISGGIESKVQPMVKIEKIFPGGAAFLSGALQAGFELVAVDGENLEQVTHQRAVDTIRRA
In short: as §2

[15] = target: T7, MAST1 PDZ (Homo sapiens, UniProt Q9Y2H9); test: surface plasmon resonance; format: binding; details: internal standard; biotinylated HPV16 E6 peptide immobilized; steady state
T7 sequence (Q9Y2H9 967-1055 limits assumed): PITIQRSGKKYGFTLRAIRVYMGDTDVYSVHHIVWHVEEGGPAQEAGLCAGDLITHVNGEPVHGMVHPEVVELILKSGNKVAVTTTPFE
In short: as §2

[16] = tested on: ARHGEF12; test: NanoBiT protein-protein interaction assay; format: cell-based, human; details: RSK1–ARHGEF12 sensor, 20 ng/ml EGF, serum-starved HEK293T, 60 min
In short: (§3)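 Full-length RSK1 (N-terminal SmBiT) is paired with an N-terminal LgBiT fusion of the partner: ARHGEF12 isoform 2, GOPC isoform 2, PARD3B 1–913, or SYNJ2BP. Sensors are transiently co-expressed in HEK293T cells, which are serum-starved for 20 h from 4 h post-transfection and assayed with Nano-Glo at 24 h. Steady-state signal is referenced to the wild-type pair. For the EGF response (20 ng/ml, 60 min), signal is normalized to initial luminescence and to unstimulated furimazine decay. At least 6 replicates.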

[17] = tested on: GOPC; test: NanoBiT protein-protein interaction assay; format: cell-based, human; details: RSK1–GOPC sensor, 20 ng/ml EGF, serum-starved HEK293T, 60 min
In short: as §3

[18] = tested on: MAGI1; test: NanoBiT protein-protein interaction assay; format: cell-based, human; details: RSK1–MAGI1 sensor, 20 ng/ml EGF, serum-starved HEK293T, 60 min
In short: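 Full-length RSK1 (N-terminal SmBiT) is co-expressed with full-length MAGI1–LgBiT in HEK293T cells by FuGene HD transfection, then serum-starved for 20 h in CO2-independent medium. Cells are read with Nano-Glo 24 h post-transfection. Steady-state luminescence of mutant sensors is referenced to the wild-type pair. For the 20 ng/ml EGF response, signal is followed for 60 min and normalized to initial luminescence and to furimazine decay in unstimulated cells. At least 6 biological replicates.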

[19] = tested on: PARD3B; test: NanoBiT protein-protein interaction assay; format: cell-based, human; details: RSK1–PARD3B sensor, 20 ng/ml EGF, serum-starved HEK293T, 60 min
In short: as §3

[20] = tested on: SYNJ2BP; test: NanoBiT protein-protein interaction assay; format: cell-based, human; details: RSK1–SYNJ2BP sensor, 20 ng/ml EGF, serum-starved HEK293T, 60 min
In short: as §3

[21] = tested on: ERK2; test: NanoBiT protein-protein interaction assay; format: cell-based; details: RSK1–ERK2 sensor, 20 ng/ml EGF, serum-starved HEK293T, 60 min
In short: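 Full-length RSK1 carries an N-terminal SmBiT tag, and full-length ERK2 is fused to LgBiT. HEK293T cells (DMEM, 10% FBS) are seeded at 2×10^4/well 24 h before FuGene HD co-transfection, then starved for 20 h in CO2-independent medium from 4 h post-transfection. After 20 ng/ml EGF, Nano-Glo luminescence is followed for 60 min and normalized to initial signal and to furimazine decay in unstimulated cells. At least 6 biological replicates.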

[22] = tested on: RhoA; test: G-LISA RhoA activation assay; format: cell-based; details: ARHGEF12 mutants, n=4

T1 sequence (A4D2P6 279-356 limits assumed): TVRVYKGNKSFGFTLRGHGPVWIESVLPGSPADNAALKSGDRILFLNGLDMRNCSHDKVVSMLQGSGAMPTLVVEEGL
HTRA1 PDZ, sequence (Q92743 365-467 limits assumed): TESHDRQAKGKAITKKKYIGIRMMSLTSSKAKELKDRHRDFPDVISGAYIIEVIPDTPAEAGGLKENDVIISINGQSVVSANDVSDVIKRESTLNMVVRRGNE

RSK1 PBM: PDZ binding motif of the RSK1 C-terminal tail ({Biotin-TTDS}-RRVRKLPSTTL)
effect of phosphorylation on binding [1]: mostly eliminated | effect of phosphorylation on binding [2]: promoted by phosphorylation | affinity to both states of the RSK1 PBM [3]: comparable affinities to both states | effect of phosphorylation on binding [4]: mostly eliminated | interaction detected [5]: did not detect any interaction | BI [6]: 0.17–0.18

CC(C)C[C@H](NC(=O)[C@H](CCC(N)=O)NC(=O)[C@@H](NC(=O)[C@H](CCC(=O)O)NC(=O)[C@H](CCCNC(=N)N)NC(=O)[C@H](CCCNC(=N)N)NC(=O)[C@@H](NC(=O)[C@H](CCCNC(=N)N)NC(=O)[C@H](CO)NC(=O)[C@@H](N)CO)[C@@H](C)O)[C@@H](C)O)C(=O)O [HPV16 E6]
KD, SPR, HPV16 E6 [7]: no binding | KD, SPR, HPV16 E6 [8]: no binding | KD, SPR, HPV16 E6 [9]: no binding | KD, SPR, HPV16 E6 [10]: no binding | KD, SPR, HPV16 E6 [11]: no binding | KD, SPR, HPV16 E6 [12]: no binding | KD, SPR, HPV16 E6 [13]: no binding | KD, SPR, HPV16 E6 [14]: no binding | KD, SPR, HPV16 E6 [15]: no binding

EGF: epidermal growth factor (Sigma-Aldrich), 20 ng/ml (NSDSECPLSHDGYCLHDGVCMYIEALDKYACNCVVGYIGERCQYRDLKWWELR; UniProt P01133 971-1023, looked up)
change in luminescence after EGF [16]: decrease in luminescence | change in luminescence after EGF [17]: decrease in luminescence | change in luminescence after EGF [18]: decrease in luminescence | change in luminescence after EGF [19]: did not show any change | change in luminescence after EGF [20]: increased luminescence | change in luminescence after EGF [21]: time-modulated decrease of the luminescence signal

S1288E: ARHGEF12 mutant mimicking the RSK1 phosphorylation site
decrease of RhoA signal by ARHGEF12 mutation [22]: 20%
